Activation data for 100 compounds are collected here from PubChem BioAssay AID504383 (The Scripps Research Institute Molecular Screening Center, 2011).

The whole screen tested about 2,500 compounds, of which about 1,200 (48%) were called active. So high a share suggests a set chosen from earlier hits. This is one part of the list. A number with no mark means an inactive call.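 The calls were made as follows: active = mean activation above the low control average plus 3 SD, as set in the primary screen (cut at about 12% in these data); inactive = the rest.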

For the assay, the target named is Troponin I, cardiac muscle (Homo sapiens) + Troponin T, cardiac muscle (Homo sapiens) + Troponin C, slow skeletal and cardiac muscles (Homo sapiens) (UniProt P19429+P45379+P63316). Nature of the assay: calcium sensitizers of cardiac thin filaments – biochemical, IANBD-TnC fluorescence, triplicate, confirmation (AID 504383).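 Also: 0% = DMSO at 0.472 mM calcium and 100% = DMSO at 2.9 mM calcium.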 The following applies: IANBD-labeled cardiac RTF, Ca2+ sensitivity fluorescence; at 7.2 µM; stronger effect = higher value; scaled from EC20 to saturating calcium; tested at EC20 calcium, 0.472 mM. The gist of the method: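 material = labelled regulated thin filaments | probe or stimulus = Ca2+ 0.472 mM, EC20 level | dosing = single nominal compound dose of 7.2 µM | schedule = 15 min at 25 °C | signal = fluorescence intensity of labelled filaments | evaluation = fluorescence gain scaled between EC20 and EC100 calcium controls | benchmarks = low control EC20 calcium, high control EC100 calcium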
For the compound `CCOc1ccc(CCNC(=O)c2ccc(CNS(=O)(=O)c3ccccc3)cc2)cc1OCC`, the activation was 4.87%.
The same measure for `Cc1cccc(/C=C2/SC(=O)N(Cc3ccccc3)C2=O)n1`: 47.1% (active).
The same measure for `COCc1cc(=O)[nH]c2cc(NC(=O)C(C)(C)CCl)c(C)cc12`: 4.59%; for `CCOC(=O)CNc1ccc2c(c1)OCO2`: 15.4% (active).
The same measure for `CCOC(=O)c1ccc(N2C(=O)C3C(C2=O)C(C(=O)c2ccc(Cl)cc2)N2CCCC32)cc1` (stereo not given): 12.8% (active); for `CCc1cc[n+](-c2nc3ccccc3nc2[N-]S(=O)(=O)c2ccc(Br)s2)cc1`: -1.89%; for `NC(=O)c1c[nH]c2ccccc12`: 717% (active).
With `O=C(NCCc1ccccc1)c1ccc(Cl)nc1`, the activation was 16.1% (active).
Regarding `Cc1ccc(Cl)c2c(N=Nc3ccccc3)c(O)[nH]c12`, the activation was 14.7% (active).
As to `COc1ccc2ccccc2c1C(O)c1nccn1C` (stereo not given), the activation was 58% (active).
As for `CC(Sc1nc2ncc(Cl)cc2[nH]1)C(=O)Nc1ccc(C(N)=O)cc1` (stereo not given), the figure is 1.26%; as for `NC(=O)C1CCN(C(=O)c2ccc(-c3ccccc3)cc2)CC1`, 64.1% (active).
Regarding `Cc1c(N=C2N=C(NC(=O)Nc3ccc(Cl)cc3)c3ccccc32)c(=O)n(-c2ccccc2)n1C`, the activation is 58.8% (active).
As for `O=C(CN1C(=O)c2ccccc2C1=O)N1CCN=C1c1ccccc1`, the figure is 70.2% (active).
Regarding `COC(=O)N1c2ccccc2CCc2ccccc21`, the activation was 8.65%.
As for `Cc1cc(NC(=O)/C(C#N)=C\c2ccc(-c3ccc(SC(F)F)cc3)o2)n(-c2ccccc2)n1`, the figure is 359% (active); as for `O=C(O)c1ccc2c(c1)S(=O)(=O)c1ccccc1C2=O`, 6.82%.
With `Cc1ccc(CNC(=O)CCS(=O)(=O)c2cc3c(cc2C)NC(=O)CO3)cc1`, the activation is 3.23%.
The same measure for `COC(=O)N1CCN(S(=O)(=O)c2ccc(F)cc2)CC1`: 8.33%; for `COc1cc(OC)c(OC)cc1/C=C/C(=O)c1ccc(NS(=O)(=O)c2ccc(C)cc2)cc1`: 8.63%; for `O=C(c1ccco1)N1CCN(c2ncnc3c(-c4ccc(Cl)cc4)nsc23)CC1`: 112% (active).
For `O=C1CCC[C@@H]2Cc3nc4ccc(O)cc4cc3[C@@H]3CCN1[C@H]23`, the activation was 3.13%.
As for `COC(=O)c1c(=O)n(O)c2ccc(OC)cc2[n+]1[O-]`, the figure is 16.1% (active); as for `N#CCCN(C(=O)c1ccco1)c1ccccc1`, 4250% (active); as for `Cc1ccc(CNc2cccnc2)cc1`, 1.46%.
As for `O=C(Nc1nc(-c2nc3ccccc3s2)cs1)C1COc2ccccc2O1` (stereo not given), the figure is 43.4% (active); as for `Cc1ccc(-n2nnnc2-c2cnc3cc4c(cc3c2C)OCO4)cc1`, 4.93%.
`CCN(CC)C(=O)C(=O)c1c(-c2ccccc2)[nH]c2ccccc12`: the activation is 20.5% (active).
As for `COc1cc2c3nnc(-c4ccc(F)cc4)c-3cn(Cc3cccc(F)c3)c2cc1OC`, the figure is 446% (active); as for `CCSC1=N/C(=C\C=C2/Oc3ccccc3N2CC)C(=O)S1`, 31.9% (active).
On to `CCOc1ccc(C2C(C#N)=C(N)SC(N)=C2C#N)c(OCC)c1`, for which the activation is 10%.
The same measure for `CCN1CC=C2C(C#N)=C(N)C(C#N)(C#N)C(CCc3ccccc3)C2C1` (stereo not given): 11.4%; for `COc1ccc(/C=C2/SC(c3ccc(C)cc3)=NC2=O)cc1OC`: 34.6% (active).
Consider `CCOc1ccc(S(=O)(=O)n2ccnc2)c2ccccc12`, for which the activation was 12.2% (active).
The same measure for `O=C1CCc2cc(S(=O)(=O)NC3CCCCC3)ccc2N1`: 12.4% (active); for `CC(=O)c1nnn(-c2nc(N3CCCC3)nc(N(c3ccccc3)c3ccccc3)n2)c1C`: 5.27%; for `Cc1ccc(NC(=O)CSc2nnc(-c3cccnc3)s2)cc1`: 678% (active).
The same measure for `CC(C)(C)c1cc[n+](-c2[nH]c(=O)sc2/C=N/NC([S-])=Nc2ccccc2)cc1`: 5.34%; for `Cc1cc(C)n(NC(=S)NC2CCCCC2)c(=O)c1C#N`: 7.29%.
As for `Fc1ccc(CN2CC[C@H]3C=CCc4cccc(c43)C2)cc1`, the figure is 144% (active); as for `COc1ccc(N(C)S(=O)(=O)c2ccc(Cl)c(C(=O)NCCc3ccc(Cl)cc3)c2)cc1`, 89% (active); as for `C[n+]1cc(C(=O)N2CCCCC2)ccc1/C=C/c1c[nH]c2ccccc12`, 8.02%.
For the compound `Cn1nc(C(F)(F)F)c(-c2ccc(Br)cc2)c1NC(=O)c1ccco1`, the activation was 6.3%.
Turning to `COc1cc(NC(=O)CSc2ccccc2)c(C(=O)O)cc1OC`, the activation was 23.2% (active).
Take `O=C(NCC1CCCO1)c1cccc2c1C(=O)c1ccc(N3CCC(Cc4ccccc4)CC3)cc1S2(=O)=O` (stereo not given): the activation is 4.73%.
For the compound `CCNC(=S)N/N=C/c1sc(N2CCCCC2)nc1-c1cccs1`, the activation was 1.11%.
Turning to `Cc1ccc(-c2nc3sc(C#N)c(N)n3c(=O)c2C#N)cc1`, the activation was 6.97%.
The same measure for `COCCn1c(-c2ccc(C)cc2)nc2oc3cc(OC)ccc3c(=O)c2c1=O`: 10.7%.
On to `Cn1cccc1Cc1nnc(SCC(=O)Nc2ccc(F)cc2F)n1-c1ccc(F)cc1`, for which the activation is 7.53%.
`CCOC(=O)COn1c(=O)c(-c2cc3ccccc3o2)[n+]([O-])c2ccccc21`: the activation is 2.03%.
As for `C=CCn1c(C)c(C(C)=O)c(N2CCN(c3ccccc3)CC2)nc1=S`, the figure is 74.9% (active); as for `COCCn1c(SCC#N)nnc1-c1ccc([N+](=O)[O-])cc1`, 4.93%.
`CCCC[C@H]1COCCS(=O)(=O)N1Cc1ccc(F)cc1`: the activation is 0.38%.
Regarding `CCn1c(CSCc2ccccc2)n[nH]c1=S`, the activation is 15.7% (active).
As for `COc1ccc(/C=C/C(=O)c2nc3ccccc3n2CC(=O)c2ccc(OC)cc2)cc1`, the figure is -1.84%; as for `O=c1oc2ccccc2cc1-c1ccc(O)cc1O`, 94.9% (active).
Consider `Nc1cnccc1C(=O)O`, for which the activation was 26% (active).
As for `O=C(Nc1ccc(F)cc1F)c1ccc(COc2c(F)c(F)cc(F)c2F)o1`, the figure is 4.6%; as for `O=C(CSc1nc2ncc(Br)cc2[nH]1)c1cccc([N+](=O)[O-])c1`, 64% (active).
As for `O=C(NN1C(=O)c2ccccc2NC1c1ccco1)c1ccccc1` (stereo not given), the figure is 3.92%; as for `O=C(N/N=C/c1sc2ccccc2c1O)c1ccccc1`, 66.7% (active).
As to `Cc1ccc2c(c1)c(/C=C/c1cc[n+](C)cc1)c(C)n2C`, the activation is 11%.
The same measure for `C[n+]1ccc(/C=C/c2c[nH]c3ccccc23)cc1`: 45.7% (active).
For the compound `O=C(COC(=O)/C=C/c1ccc(Cl)cc1)NCCN1C(=O)CSC1=O`, the activation is 4.03%.
The same measure for `C=CCNc1nnc(SCC(=O)N2CCC(C(N)=O)CC2)s1`: 15.8% (active); for `COc1ccc(/C=c2\s/c(=C/C(=O)c3ccc(C)cc3)[nH]c2=O)c(OC)c1`: 10.7%; for `O=C(NC1CCCCC1)C(c1ccc(F)cc1)N(Cc1ccccc1)C(=O)CN1C(=O)c2ccccc2S1(=O)=O` (stereo not given): 165% (active).
As for `Cc1ccc(C)c(S(=O)(=O)N2CCCC2CNC(=O)C(=O)NC2CC2)c1` (stereo not given), the activation is 5.98%.
Take `CC1CCN(c2ccc3c(c2)S(=O)(=O)c2ccccc2C3=O)CC1`: the activation was 9.57%.
With `CCOC(=O)C(C#N)C(c1cccnc1)c1c(C)[nH][nH]c1=O` (stereo not given), the activation is 5.64%.
The same measure for `CN(C)c1ccc(/C=C2\C(=N)N3N=C(CC(=O)N4CCCCC4)SC3=NC2=O)cc1`: 41.6% (active); for `COc1cc(C(=O)Nc2ccc(Cl)c(C(F)(F)F)c2)cc(OC)c1OC`: 9.75%.
As for `COc1ccccc1/C=C/C=C1\Oc2c(ccc(O)c2CN2CCN(CCO)CC2)C1=O`, the figure is 41.9% (active).
The same measure for `CCN(CC)c1ccc(C=Nc2cc(C)ccc2C)c(O)c1`: 15.7% (active).
Regarding `CCN(CC)C1=CC2=CC(=C(C#N)C#N)CCC2CC1` (stereo not given), the activation was 1.65%.
Consider `Cc1cc(-c2ccccc2C(=O)NC2CCCCC2)on1`, for which the activation is 6.39%.
As for `Cc1cc(C(=O)NNC(=S)Nc2ccccc2C)cs1`, the figure is 15.8% (active).
In the case of `O=C(N/N=C/c1sc(N2CCOCC2)nc1-c1ccccc1)c1cccc(S(=O)(=O)N2CCCC2)c1`, the activation was 3.15%.
As for `Cc1cccc(NC(=O)c2ccc(C(=O)c3ccccc3)cc2)n1`, the activation is 9.46%.
The same measure for `COc1ccc(C(=O)NCC(=O)N2CCN(C(=O)c3ccco3)CC2)cc1OC`: 47.6% (active); for `CN1C(=O)NC(c2ccccc2[N+](=O)[O-])C2=C1CCCC2=O` (stereo not given): 14.6% (active); for `CCCc1cc(=O)oc2c3c(cc(OCC(=O)N[C@@H](CSC)C(=O)O)c12)OC(C)(C)CC3`: 42% (active).
For `CCOC(=O)/C(=C/C=C1\Sc2cc(C)c(C)cc2N1CC)C(C)=O`, the activation is 4.3%.
With `N#C/C(=C/c1ccc(N2CCOCC2)o1)C(=O)NC1CCCCC1`, the activation is -0.07%.
Consider `CC(=O)Nc1ccccc1`, for which the activation is 6.06%.
As to `CCC(CC)c1nnc(NC(=O)/C=C/c2ccco2)s1`, the activation was 18.8% (active).
On to `O=C(COc1ccc(Cl)cc1[N+](=O)[O-])N1CCCCC1`, for which the activation is 48.7% (active).
The same measure for `O=S(=O)(c1ccc(F)cc1)N1CN(Cc2ccco2)c2nc3ccccc3nc21`: 19% (active); for `Oc1[nH]c2ccccc2c1N=Nc1ccccc1F`: 2.72%.
In the case of `Cc1ccc(CNC(=O)CCn2cc(-c3ccc(C)cc3)nc2-c2ccncc2)cc1`, the activation is 57.1% (active).
Regarding `CCC(CC)C(=O)c1c[nH]c(C(=O)N2CCN(c3ccccc3F)CC2)c1`, the activation was 60.8% (active).
Regarding `O=C1c2ccccc2C(Nc2cccnc2)N1Cc1ccccc1Cl` (stereo not given), the activation is 54.5% (active).
In the case of `c1ccc(Nc2nc3ccccc3n3cnnc23)cc1`, the activation is 10.4%.
Consider `CC(=O)c1cccc(Nc2cc(C)nc3ccc(C)cc23)c1`, for which the activation was 25.6% (active).
On to `N#Cc1c(NC(=O)/C=C/C(=O)O)sc2c1CCN(Cc1ccccc1)C2`, for which the activation was 13.4% (active).
The same measure for `COCCN(CCOC)Cc1c(O)ccc2c1O/C(=C\c1ccc(C)o1)C2=O`: 3.93%; for `CCN(CC)CCCNC(=O)CCn1nc(-c2ccc(Cl)cc2)ccc1=O`: 7.9%.
In the case of `COC(=O)CCc1c(C)c(C(=O)c2cc(F)c(F)c(F)c2F)c2ccccn12`, the activation is -2.54%.
As to `CCOc1cc(/C=C(\C#N)c2nc(-c3cccs3)c(NC(C)=O)s2)ccc1O`, the activation was 0.64%.
The same measure for `CN1c2ccc(C=O)c3c(C=O)ccc(c23)N(C)C1(C)C`: 1.58%.
